Data set [1] deals with Shigella dysenteriae. In words: Antibacterial activity against Shigella dysenteriae by two-fold serial dilution method. It is filed as functional. The essentials: (§1)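 MIC read as the lowest concentration giving complete growth inhibition. Two-fold serial dilutions were made in 96-well plates following NCCLS, giving a series down to 0.5 µg/mL (…32, 16, 8, 4, 2, 1, 0.5). Plates were inoculated and incubated at 37 °C for 24 h. A DMSO-with-inoculum control without drug was included. Growth was monitored visually and spectrophotometrically, in triplicate.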

In data set [2] the test system is Micrococcus luteus. Description: Antibacterial activity against Micrococcus luteus by two-fold serial dilution method. It is filed as functional. The essentials: (§2)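 Standard two-fold serial dilution in 96-well microtest plates following NCCLS. Top dilutions printed as 32, 16, 8, 4, 2, 1, 0.5 ug/mL. Wells inoculated and held at 37 °C for 24 h. Growth judged visually and by spectrophotometer, in triplicate. MIC is the lowest concentration giving complete growth inhibition.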

Data set [3] concerns Pseudomonas aeruginosa. Description: Antibacterial activity against Pseudomonas aeruginosa by two-fold serial dilution method. In kind it is functional. The essentials: as §2
The subject of data set [4] is Staphylococcus aureus. In words: Antibacterial activity against methicillin-resistant Staphylococcus aureus N315 by two-fold serial dilution method. It is filed as functional. The procedure, abridged:
as §1

The subject of data set [5] is Cyberlindnera jadinii. Description: Antifungal activity against Candida utilis after 24 hrs by microbroth dilution method. It is filed as functional. Conditions: Williopsis jadinii. The procedure, abridged:
(§3)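 Spore suspension prepared in sterile distilled water from one-day-old cultures on Sabouraud agar, final 1-5 x 10^3 spores/mL. Compounds were serially diluted in RPMI 1640 to give eleven dilutions. Incubation at 35 °C for 24 h. Growth read visually and spectrophotometrically, in triplicate. MIC is the lowest concentration with complete inhibition.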

For data set [6], the system named is Bacillus spizizenii. In words: Antibacterial activity against Bacillus subtilis ATCC 6633 by two-fold serial dilution method. In kind it is functional. The procedure, abridged:
as §2

The test system of data set [7] is Escherichia coli. Description: Antibacterial activity against Escherichia coli DH52 by two-fold serial dilution method. It is filed as functional. The procedure, abridged:
as §2

Data set [8] in a line: Antibacterial activity against Eberthella typhosa by two-fold serial dilution method. It is filed as functional. The essentials: as §1
Data set [9] concerns Saccharomyces cerevisiae. In words: Antifungal activity against Saccharomyces cerevisiae after 24 hrs by microbroth dilution method. In kind it is functional. The essentials:
as §3
A general note: Broth dilution looks for growth in wells or tubes with falling amounts of substance.

The subject of data set [10] is Streptococcus pneumoniae. In words: Antibacterial activity against Streptococcus pneumoniae by two-fold serial dilution method. In kind it is functional. The essentials:
as §2

Data set [11] deals with Staphylococcus aureus. In words: Antibacterial activity against Staphylococcus aureus ATCC 25923 by two-fold serial dilution method. In kind it is functional. The essentials:
as §2

Data set [12] has as its system Pichia norvegensis. Description: Antifungal activity against Candida mycoderma after 24 hrs by microbroth dilution method. It is filed as functional.
For data set [13], the system named is Candida albicans. Description: Antifungal activity against Candida albicans ATCC 76615 after 24 hrs by microbroth dilution method. It is filed as functional. The conditions noted are these: ATCC 76615, 24 h. The essentials: as §3
Data set [14] in a line: Aqueous solubility of the compound by UV-spectrophotometry. In kind it is physicochemical.
Data set [15] is described as follows: Octanol-water partition co-efficient, log P of the compound by shake flask method. It is filed as physicochemical.
The nature of data set [16]: Dissociation constant, pKa of the compound by UV-spectroscopy. It is filed as physicochemical. The essentials: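 DMSO stock at 4.0 × 10^-3 mol/L added to 2 mL of buffer, then shaken 10 min at room temperature. Buffers were acetate (pH 4.0–5.0), MES (5.5–6.5), HEPES (7.0–8.0) and CHES (8.5–9.4), each from 500 mM stocks. Scans ran 210–400 nm and were normalized. Absolute differences from the acid spectrum were summed at 244 and 308 nm, plotted against pH and fitted to obtain pKa.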

Converted amounts (≈) assume the structure as drawn.

We go through seven molecules from ChEMBL document CHEMBL3351780, “Novel hybrids of metronidazole and quinolones: synthesis, bioactive evaluation, cytotoxicity, preliminary antimicrobial mechanism and effect of metal ions on their transportation by human serum albumin” (Eur J Med Chem, 2014).

Usually MIC stands for the least concentration at which growth counts as inhibited. Regarding `O=C(O)c1cn(CC(O)Cn2cnc([N+](=O)[O-])c2)c2c(F)cccc2c1=O` (stereo not given), the MIC is 8 µg/mL (≈ 21.3 µM) in [1]; 4 µg/mL (≈ 10.6 µM) in data set [2]; 8 µg/mL (≈ 21.3 µM) in data set [3]; 4 µg/mL (≈ 10.6 µM) in [4]; 512 µg/mL (≈ 1360 µM) in data set [5]; 4 µg/mL (≈ 10.6 µM) in [6]. The MIC in [7] turned out to be 4 µg/mL (≈ 10.6 µM); in data set [8], 32 µg/mL (≈ 85 µM); in data set [9], 64 µg/mL (≈ 170 µM); in data set [10], 32 µg/mL (≈ 85 µM); in data set [11] it was 16 µg/mL (≈ 42.5 µM); in [12], 128 µg/mL (≈ 340 µM). The same molecule had an MIC in data set [13] of 128 µg/mL (≈ 340 µM).
The term solubility denotes the dissolved amount per volume that the medium holds. The logP is a log measure of how a compound divides between an organic and an aqueous phase. Read a low logP as a more hydrophilic compound. One may read the pKa as the negative logarithm of the acid dissociation constant. Consider `Cc1ncc([N+](=O)[O-])n1CC(O)Cn1cc(C(=O)O)c(=O)c2cccc(F)c21` (stereo not given), for which the MIC amounted to 8 µg/mL (≈ 20.5 µM) in data set [1]; 4 µg/mL (≈ 10.2 µM) in data set [2]; 2 µg/mL (≈ 5.12 µM) in data set [3]; 4 µg/mL (≈ 10.2 µM) in data set [4]; 256 µg/mL (≈ 656 µM) in data set [5]; 16 µg/mL (≈ 41 µM) in data set [6]. Further, the MIC came out at 4 µg/mL (≈ 10.2 µM) in [7]; 4 µg/mL (≈ 10.2 µM) in data set [8]; 64 µg/mL (≈ 164 µM) in data set [9]; 32 µg/mL (≈ 82 µM) in [10]; 8 µg/mL (≈ 20.5 µM) in data set [11]; 512 µg/mL (≈ 1310 µM) in data set [12]. 256 µg/mL (≈ 656 µM) was the least that counted as inhibitory in [13] (MIC). The solubility in data set [14] is 390 µg/mL (≈ 999 µM). In data set [15], this molecule showed a logP of -0.13. This molecule displayed a pKa in data set [16] of 5.12.
Turning to `O=C(O)c1cn(CC(O)Cn2cnc([N+](=O)[O-])c2)c2c(F)cc(F)cc2c1=O` (stereo not given), the MIC came out at 32 µg/mL (≈ 81.2 µM) in [1]; 8 µg/mL (≈ 20.3 µM) in data set [2]; 32 µg/mL (≈ 81.2 µM) in data set [3]; 16 µg/mL (≈ 40.6 µM) in data set [4]; 256 µg/mL (≈ 649 µM) in [5]; 8 µg/mL (≈ 20.3 µM) in [6]. For the same molecule, the MIC in data set [7] was 32 µg/mL (≈ 81.2 µM); in [8] it was 32 µg/mL (≈ 81.2 µM); in data set [9], 256 µg/mL (≈ 649 µM); in [10] it was 16 µg/mL (≈ 40.6 µM); in data set [11], 16 µg/mL (≈ 40.6 µM); in data set [12], 64 µg/mL (≈ 162 µM). Moreover, the MIC in [13] came to 16 µg/mL (≈ 40.6 µM).
For the molecule `O=C(O)c1cn(CC(O)Cn2cnc([N+](=O)[O-])c2)c2c(Cl)cc(Cl)cc2c1=O` (stereo not given), the MIC was 8 µg/mL (≈ 18.7 µM) in data set [1]; 8 µg/mL (≈ 18.7 µM) in data set [2]; 8 µg/mL (≈ 18.7 µM) in data set [3]; 16 µg/mL (≈ 37.5 µM) in data set [4]; 256 µg/mL (≈ 599 µM) in data set [5]; 4 µg/mL (≈ 9.36 µM) in data set [6]. Further, the MIC in data set [7] amounted to 8 µg/mL (≈ 18.7 µM); in data set [8], 16 µg/mL (≈ 37.5 µM); in [9], 128 µg/mL (≈ 300 µM); in data set [10], 8 µg/mL (≈ 18.7 µM); in [11], 8 µg/mL (≈ 18.7 µM); in [12] it was 64 µg/mL (≈ 150 µM). Moreover, the MIC in data set [13] was determined as 256 µg/mL (≈ 599 µM).
In the case of `Cc1ncc([N+](=O)[O-])n1CC(O)Cn1cc(C(=O)O)c(=O)c2cc(Cl)cc(Cl)c21` (stereo not given), the MIC came to 16 µg/mL (≈ 36.3 µM) in data set [1]; 16 µg/mL (≈ 36.3 µM) in data set [2]; 8 µg/mL (≈ 18.1 µM) in data set [3]; 32 µg/mL (≈ 72.5 µM) in data set [4]; 256 µg/mL (≈ 580 µM) in data set [5]; 8 µg/mL (≈ 18.1 µM) in data set [6]. In addition, the MIC in data set [7] came out at 32 µg/mL (≈ 72.5 µM); in [8], 32 µg/mL (≈ 72.5 µM); in [9], 64 µg/mL (≈ 145 µM); in data set [10], 16 µg/mL (≈ 36.3 µM); in data set [11] it was 16 µg/mL (≈ 36.3 µM); in [12], 256 µg/mL (≈ 580 µM). In addition, in [13], the MIC is 128 µg/mL (≈ 290 µM). The same molecule came in with a solubility in [14] of 350 µg/mL (≈ 793 µM). In addition, the logP in [15] stood at 0.22. The pKa in [16] turned out to be 5.26.
Regarding `O=C(O)c1cn(CC(O)Cn2cnc([N+](=O)[O-])c2)c2cc(C(F)(F)F)ccc2c1=O` (stereo not given), the MIC in data set [1] was determined as 4 µg/mL (≈ 9.38 µM); in [2], 8 µg/mL (≈ 18.8 µM); in data set [3], 8 µg/mL (≈ 18.8 µM); in data set [4] it was 4 µg/mL (≈ 9.38 µM); in [5], 128 µg/mL (≈ 300 µM); in [6], 4 µg/mL (≈ 9.38 µM). The minimum inhibitory concentration (MIC) turned out to be 2 µg/mL (≈ 4.69 µM) in data set [7]; 4 µg/mL (≈ 9.38 µM) in data set [8]; 32 µg/mL (≈ 75.1 µM) in data set [9]; 16 µg/mL (≈ 37.5 µM) in data set [10]; 4 µg/mL (≈ 9.38 µM) in [11]; 128 µg/mL (≈ 300 µM) in data set [12]. This molecule registered an MIC in data set [13] of 128 µg/mL (≈ 300 µM).
As for `COc1ccc2c(c1)c(=O)c(C(=O)O)cn2CC(O)Cn1c([N+](=O)[O-])cnc1C` (stereo not given), the MIC in data set [1] worked out at 32 µg/mL (≈ 79.5 µM); in [2], 512 µg/mL (≈ 1270 µM); in [3], 512 µg/mL (≈ 1270 µM); in data set [4], 8 µg/mL (≈ 19.9 µM); in [5], 128 µg/mL (≈ 318 µM); in data set [6], 32 µg/mL (≈ 79.5 µM). Moreover, the MIC in data set [7] was 64 µg/mL (≈ 159 µM); in data set [8] it was 8 µg/mL (≈ 19.9 µM); in data set [9] it was 256 µg/mL (≈ 636 µM); in data set [10], 64 µg/mL (≈ 159 µM); in [11], 32 µg/mL (≈ 79.5 µM); in data set [12], 512 µg/mL (≈ 1270 µM). In [13], 128 µg/mL (≈ 318 µM) was the least that counted as inhibitory (MIC). The molecule also showed a solubility in data set [14] of 400 µg/mL (≈ 994 µM). In addition, in [15], the logP is -0.24. This molecule gave a pKa in data set [16] of 5.72.
